# Results from different studies.
# Organism: Leishmania infantum
# Effect on: parasite growth
Compound,technique,cell line,time,notes,endpoint,value
CCCCCCCCCCCCCCCCOP(=O)([O-])OCC[N+](C)(C)C,imaging,,,"intracellular, amastigote",IC50,5.28 µM
CCCCCCCCCCCCCCCCOP(=O)([O-])OCC[N+](C)(C)C,imaging,mouse Macrophage,5 days,"intracellular, amastigote",EC50,8.3 µM
CCCCCCCCCCCCCCCCC#CC(=O)O,,,52 h,promastigote,IC50,50.6 µM
Fc1ccc(Nc2c(-c3cccnn3)nc3ccccn23)cc1,,,,"intracellular, amastigote",IC50,34.6 µM
O=C(N[C@@H](Cc1ccccc1)C(=O)c1nccs1)[C@H](Cc1ccccc1)NC(=O)N1CCOCC1,,,,"intracellular, amastigote",IC50,> 64 µM
c1ccc(-c2nc3n(c2-c2ccc4cccnc4c2)CCC3)nc1,,,5 days,"intracellular, amastigote",EC50,3.98 µM
O=C(N[C@@H](Cc1ccccc1)C(=O)c1nc2ccccc2s1)[C@H](Cc1ccccc1)NC(=O)N1CCOCC1,,,,"intracellular, amastigote",IC50,12.7 µM
Cc1ccc(-c2c(-c3ccccn3)nc3n2CCC3)cc1,,,5 days,"intracellular, amastigote",EC50,0.501 µM
"O=C(N[C@@H](CCc1ccccc1)C(=O)c1cc(-c2ccccc2)on1)[C@H](Cc1ccccc1)NC(=O)N1CCOCC1 (single isomer, unassigned)",,,,"intracellular, amastigote",IC50,> 64 µM
